Data: ChEMBL document CHEMBL1157249, “Alpha-glucosidase inhibitory anthranols, kenganthranols A-C, from the stem bark of Harungana madagascariensis” (J Nat Prod, 2006)
Calls of active or inactive are those of the source. The rule behind the calls is not given here.

Columns and labels:
[1] = tested on: Saccharomyces; assay: Inhibition of Saccharomyces sp. alpha glucosidase at 800 uM by spectrophotometry
[2] = (§1) Inhibition of Saccharomyces sp. alpha glucosidase by spectrophotometry
How it was run: (§2)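 Yeast (Saccharomyces sp.) α-glucosidase, 250 units/mL, in 50 mM sodium phosphate buffer with 100 mM NaCl, pH 6.9, 37 °C; substrate […] p-nitrophenyl α-D-glucopyranoside. Hydrolysis followed continuously as absorbance increase at 400 nm. 1-Deoxynojirimycin (0.425 mM) and acarbose (0.78 mM) served as positive controls. Modified literature method.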

[3] = tested on: Saccharomyces; assay: as §1; how it was run: as §2

SMILES | Activity [1] | IC50 [2] | Activity [3]
O=c1c2cc(O)ccc2oc2cccc(O)c12 | inactive | – | –
C[C@H]1O[C@H](O[C@H]2[C@H](O)[C@@H](O)[C@@H](O[C@H]3[C@H](O)[C@@H](O)C(O)O[C@@H]3CO)O[C@@H]2CO)[C@H](O)[C@@H](O)[C@@H]1N[C@H]1C=C(CO)C(O)[C@H](O)[C@H]1O (single isomer, unassigned) [ACARBOSE] | – | 780 µM | –
OC[C@H]1NC[C@H](O)[C@@H](O)[C@@H]1O [DUVOGLUSTAT] | – | 426 µM | –
CC(C)=CCc1c(C)c(CC=C(C)C)c2c(c1O)C(=O)c1c(O)cc(O)c(CC=C(C)C)c1C2 [HARUNGANOL B] | – | 12 µM | Dose-dependent effect
CC(C)=CCc1c(O)c(CC=C(C)C)c2c(c1O)C(=O)c1c(O)cc(C)c(CC=C(C)C)c1C2O (stereo not given) [KENGANTHRANOL B] | – | 6.3 µM | Dose-dependent effect
COC1c2c(CC=C(C)C)c(C)cc(O)c2C(=O)c2c(O)cc3c(c21)CC(C(C)(C)O)O3 (stereo not given) [KENGANTHRANOL C] | – | 21.9 µM | Dose-dependent effect

Continued, values first:

Activity [1] | IC50 [2] | Activity [3] | SMILES
inactive | – | – | COc1cc2c(c(O)c1/C=C/C(C)C)C(=O)c1c(O)cc(C)cc1C2=O
inactive | – | – | COc1cc2c(c(O)c1CC(=O)C(C)C)C(=O)c1c(O)cc(C)cc1C2=O
– | 6 µM | Dose-dependent effect | CC(C)=CCc1c(C)cc(O)c2c(O)c3c(cc12)C(CC=C(C)C)(CC=C(C)C)C(O)=CC3=O [HARUNGANIN]
– | 192 µM | Dose-dependent effect | COc1cc(O)c2c(c1)C(=O)c1cc(C)cc(O)c1C2=O [PHYSCION]
